Screening results deposited in PubChem BioAssay by several laboratories.
This is a sample that favours compounds with a hit; in the whole collection about 3.5% have one here.
MEKK2mut PB1 HTS = signal of MEK5 binding to mutant human MEKK2 PB1 domain; AID 1530; bead flow cytometry, Alexa488-MEK5 binding to MEKK2 mutant; 0.35% of 290,000 active; percent response, % at 10 µM; in the data active = percent response above about 24%, passing the limit was not always enough
MEKK3 PB1 HTS = MEKK3-MEK5 PB1 interaction, increase or decrease. Q99759. bead-based flow cytometry, Alexa488-MEK5 binding to MEKK3; actives lie on both sides; 0 = blocked by unlabeled MEK5, 100 = vehicle. binding response (% of control), % at 10 µM. 1.4% of 290,000 active;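 active = binding response more than 3 SD above or below the average of its plate-row segment, actives on both sides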;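 note: Alexa488 bead fluorescence after subtracting the streptavidin-only scavenger bead signal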
Target sequence (Q99759 whole entry, looked up): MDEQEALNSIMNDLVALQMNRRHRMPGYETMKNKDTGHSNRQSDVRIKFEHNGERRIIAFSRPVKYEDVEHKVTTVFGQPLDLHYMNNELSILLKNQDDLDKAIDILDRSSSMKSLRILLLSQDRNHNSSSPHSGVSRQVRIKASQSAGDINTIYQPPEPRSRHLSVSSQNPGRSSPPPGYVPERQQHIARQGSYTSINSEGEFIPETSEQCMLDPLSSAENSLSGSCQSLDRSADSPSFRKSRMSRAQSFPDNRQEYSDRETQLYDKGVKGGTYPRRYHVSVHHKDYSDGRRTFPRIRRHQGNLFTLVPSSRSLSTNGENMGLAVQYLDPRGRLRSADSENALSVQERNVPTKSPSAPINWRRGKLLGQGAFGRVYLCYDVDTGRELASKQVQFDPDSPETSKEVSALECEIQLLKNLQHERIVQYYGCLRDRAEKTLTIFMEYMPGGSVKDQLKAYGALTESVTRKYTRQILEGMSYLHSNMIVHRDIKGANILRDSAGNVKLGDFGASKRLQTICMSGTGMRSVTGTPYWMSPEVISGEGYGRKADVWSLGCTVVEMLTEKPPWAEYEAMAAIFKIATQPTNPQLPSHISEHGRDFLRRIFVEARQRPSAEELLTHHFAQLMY
ABCG2 inh = inhibitors of human ABCG2 transporter, ABCB1 counter-screen | inhibition, % at 6.6 µM | IgMXP3 cells, JC-1 efflux, flow cytometry | Q9UNQ0 | AID 1325 | 0.1% of 190,000 active;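 active = inhibition above 80%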;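 note: 0% = DMSO and 100% = nicardipine control wells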
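Read-out basis: Efflux inhibition in percent versus controls | Test system: ABCG2 IgMXP3 and barcoded ABCB1 CCRF-Adr cell mix | Quantity: 3 million cells/mL in well | Schedule: 10 min at 25 °C | Control set: Nicardipine as high control, DMSO as low control | Reagent: JC-1 as fluorescent efflux pump substrate | Signal: Flow cytometry of retained JC-1 fluorescence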
WT yeast gro inh = growth inhibition of WT yeast, mitochondrial fusion screen | mitochondrial fusion phenotypic screen, WT strain | inhibition, % at 10 µM | 2.1% of 190,000 active; in the data active = inhibition above about 58%; tested in S. cerevisiae
MEKK2wt PB1 HTS = raises or lowers MEK5 binding to wildtype human MEKK2 PB1 domain. binding response (% of control), % at 10 µM. 1.1% of 290,000 active. bead flow cytometry, Alexa488-MEK5 binding to MEKK2 WT; actives lie on both sides. AID 1531; in the data active = binding response below about 67% or above about 130%
ABCB1 inh = inhibitors of human ABCB1 transporter, ABCG2 counter-screen | AID 1326 | P08183 | CCRF-Adr cells, JC-1 efflux, flow cytometry | 0.067% of 190,000 active | inhibition, % at 6.6 µM; in the data active = inhibition above about 40%;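 note: 0% = vehicle and 100% = reference inhibitor; higher value means more JC-1 retained so stronger ABCB1 efflux block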
MEKK2wt confirm = raises or lowers MEK5 binding to wildtype human MEKK2, retest; shares compounds with MEKK3 PB1 HTS; bead flow cytometry, Alexa488-MEK5 binding to MEKK2 WT; actives lie on both sides; binding response (% of control), % at 10 µM; 2.4% of 5,900 active; in the data active = binding response below about 16% or above about 210%; inactive = in between
MEKK2mut confirm = signal of MEK5 binding to mutant human MEKK2, retest; 2% of 5,900 active; bead flow cytometry, Alexa488-MEK5 binding to MEKK2 mutant; shares compounds with MEKK3 PB1 HTS; percent response, % at 10 µM; AID 1893; in the data active = percent response mostly above about 71%, no sharp cut-off; inactive = mostly below about 38%;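 note: higher means compound restores mutant binding toward wildtype level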
MEKK3-MEK5 inh = MEKK3-MEK5 PB1 inhibition, single concentration confirmation; 1.8% of 5,900 active; bead flow cytometry, Alexa488-MEK5 binding to MEKK3; stronger effect = lower value; shares compounds with MEKK3 PB1 HTS; binding response (% of control), % at 10 µM;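 active = binding response below 72% of control, or above a set upper limit, though filed actives all read lower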;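 note: 100% = DMSO only wells and 0% = binding blocked by excess unlabeled MEK5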
An asterisk follows results filed as active; / = no result given; [ ] = remark or other dose.

SMILES | MEKK2mut PB1 HTS | MEKK3 PB1 HTS | ABCG2 inh | WT yeast gro inh | MEKK2wt PB1 HTS | ABCB1 inh | MEKK2wt confirm | MEKK2mut confirm | MEKK3-MEK5 inh
COCCN(Cc1ccc(F)cc1)C(=O)c1cc2ccccc2oc1=O | 9 | 106 | / | / | 107 | / | / | / | /
CCCCC(=O)N/N=C/c1ccc(N2CCOCC2)c([N+](=O)[O-])c1 | -1 | 97 | 1 | -5 | 96 | 0 | / | / | /
O=C(Nc1cccc(S(=O)(=O)N2CCCCC2)c1)c1ccc2ncsc2c1 | -10 | 86 | / | / | 59*[inhibitor] | / | 107 | -2 | 102
COc1ccc(NC(=O)CS(=O)(=O)c2cn(CC(=O)N3CCOCC3)c3ccccc23)cc1 | 6 | 104 | 0 | 1 | 104 | 0 | / | / | /
CC(=O)N1CCN(C(=S)c2cccc([N+](=O)[O-])c2)CC1 | 0 | 132* | 2 | -7 | 109 | 0 | 45 | -14 | 72
O=C(CN1C(=O)c2ccccc2C1=O)Oc1ccc(F)cc1 | 4 | 105 | / | / | 106 | / | / | / | /
O=C(c1ccccc1)N(Cc1ccccc1)Cc1ccccc1 | 4 | 108 | / | / | 107 | / | / | / | /
Cc1cc(C(=O)COC(=O)Cc2n[nH]c(=O)c3ccccc23)c(C)n1-c1ccc2c(c1)OCCO2 | 0 | 135* | 38 | 35 | 102 | 11 | 101 | -5 | 96
O=c1c2cc(Cl)ccc2[nH]c(=S)n1Cc1ccccn1 | 0 | 151* | -1 | -2 | 103 | -1 | 106 | -2 | 102
COCCN(C(=O)C(C)C)c1nnc(-c2ccc(C)cc2)s1 | -1 | 109 | 5 | -9 | 107 | 0 | / | / | /
CC(C)Oc1ccc(CN=C(N)N=C(N)N)cc1Cl | 23 | 105 | 0 | -12 | 116 | 0 | / | / | /
COc1ccccc1C(=O)Nc1cccc(SC)c1 | 5 | 107 | 14 | 4 | 103 | 0 | / | / | /
CCn1ccnc1CN(C)Cc1cn(-c2ccc(C)cc2)nc1-c1cccc(C)c1 | -3 | 107 | 4 | 68* | 138* | 5 | 124 | 11 | 103
COc1ccc(-c2oc3ncnc(N)c3c2-c2ccccc2)cc1 | -4 | 99 | 4 | 15 | 97 | 1 | / | / | /
CCN(CC)S(=O)(=O)c1ccc(-c2cc(C(=O)OC)sc2C(F)(F)F)cc1 | 23 | 130* | / | / | 126 | / | 106 | 2 | 100
Brc1ccc(OCCOc2cccc3cccnc23)cc1 | -1 | 96 | 9 | 7 | 96 | / | / | / | /
CCOP(=O)(OCC)C(Nc1ccccn1)c1ccccc1 (stereo not drawn) | 1 | 135* | 4 | 10 | 108 | 1 | 91 | -14 | 94
CCOC(=O)N1CCC(NC(=O)c2cc(C(=O)Nc3cccc(C(F)(F)F)c3)ccc2CO)CC1 | 1 | 131* | 0 | -4 | 117 | 0 | 103 | -1 | 103
CCn1cc(C(=O)O)c(=O)c2cc(F)c(N3CCN(C)CC3)cc21 | 3 | 107 | 2 | -7 | 103 | 0 | / | / | /
OCCNc1nc(Nc2ccc(Br)cc2)nc2ccccc12 | 28 | 108 | 0 | 78 | 146* | 0 | 132 | 36 | 104
COc1ccc(S(=O)(=O)Nc2ccccc2C(=O)NCc2cccnc2)cc1 | -5 | 99 | / | / | 96 | / | / | / | /
c1cc2nc(C34CC5CC(CC(C5)C3)C4)[nH]c2cn1 | -15 | 2.0*[inhibitor] | 22 | -6 | 3.0*[inhibitor] | 4 | 96 | -3 | 97
